Assay results collected from several papers.
MAOB: Amine oxidase [flavin-containing] B (MAOB, Homo sapiens, UniProt P27338)
CHRM4: Muscarinic acetylcholine receptor M4 (CHRM4, Homo sapiens, UniProt P08173)
Pancreatic alpha-amylase: Pancreatic alpha-amylase (Homo sapiens, UniProt P04746)
HDAC9: Histone deacetylase 9 (HDAC9, Homo sapiens, UniProt Q9UKV0)
PADI4: Protein-arginine deiminase type-4 (PADI4, Homo sapiens, UniProt Q9UM07)
ALDH1A3: Retinaldehyde dehydrogenase 3 (ALDH1A3, Homo sapiens, UniProt P47895)
CA9: Carbonic anhydrase 9 (CA9, Homo sapiens, UniProt Q16790)
Comt: Catechol O-methyltransferase (Comt, Rattus norvegicus, UniProt P22734)
GLO1: Lactoylglutathione lyase (GLO1, Homo sapiens, UniProt Q04760)

O=C(Nc1cccc(Br)c1)c1ccc2c(c1)C(=O)NC2=O  IC50 (MAOB; enzyme activity; inhibitor): 0.18 µM
O=C(CCNC(=O)CNC(=O)CC(c1ccccc1)(c1ccccc1)c1ccccc1)NC[C@@H]1CCCN(Cc2cccnc2F)C1  IC50 (CHRM4; ligand displacement; radioligand; cell membranes): > 30 µM
COc1cc(/C=N/NC(=S)N/N=C\c2ccc([N+](=O)[O-])cc2)ccc1Oc1ccnc2cc(Cl)ccc12  IC50 (Pancreatic alpha-amylase; enzyme activity; inhibitor; absorbance): 53 µM
COc1ccc(N(Cc2csc(-c3ccc(Br)cc3)n2)C(=O)CCCCCC(=O)NO)cc1  IC50 (HDAC9; enzyme activity; inhibitor): > 10 µM
N=C(CCl)NCCC[C@H](NC(=O)c1ccc2cc(O)ccc2c1)C(=O)NCc1ccccc1  IC50 (PADI4; enzyme activity; inhibitor; fluorescence; with preincubation): 0.24 µM
O=C(CCNC(=O)CNC(=O)CC(c1ccccc1)(c1ccccc1)c1ccccc1)NC[C@H]1CCCN(Cc2ccc(F)cc2)C1  IC50 (CHRM4; ligand displacement; radioligand; cell membranes): 13.5 µM
COc1cc(/C=N/NC(=S)N/N=C\c2ccc(Cl)c(Cl)c2)ccc1Oc1ccnc2cc(Cl)ccc12  IC50 (Pancreatic alpha-amylase; enzyme activity; inhibitor; absorbance): 45.7 µM
CC(C)N(CCC(=O)c1ccc2ccccc2c1)Cc1ccccc1  IC50 (ALDH1A3; enzyme activity; inhibitor): < 10 µM
CS(=O)(=O)Nc1ccc(Nc2nc(-c3cc4cc(Br)ccc4oc3=O)cs2)cc1Oc1ccccc1  IC50 (CA9; enzyme activity; inhibitor): 5.74 µM
CCCNS(=O)(=O)Nc1ncnc(OCCOc2ncc(Br)cn2)c1-c1ccc(Br)cc1  IC50 (Endothelin receptor type B (EDNRB, Homo sapiens, UniProt P24530); ligand displacement; radioligand; cell membranes): 1.37 µM
N=C(CCl)NCCC[C@H](NC(=O)c1ccc2cc(O)ccc2n1)C(=O)NCc1ccccc1  IC50 (PADI4; enzyme activity; inhibitor; fluorescence; with preincubation): 0.56 µM
COc1cc(/C=N/NC(=S)N/N=C/c2ccc(N(C)C)cc2)ccc1Oc1ccnc2cc(Cl)ccc12  IC50 (Pancreatic alpha-amylase; enzyme activity; inhibitor; absorbance): 50 µM
Cc1ccc(COc2ccc3ccc(C(=O)N[C@@H](CCCNC(=N)CCl)C(=O)NCc4ccccc4)cc3c2)cc1  IC50 (PADI4; enzyme activity; inhibitor; fluorescence; with preincubation): 2.19 µM
O=C(O)c1cc(O)c(O)c(O)c1  IC50 (Comt; enzyme activity; inhibitor): 709 µM
COc1cc(/C=N/NC(=S)N/N=C\c2ccc(CCl)cc2)ccc1Oc1ccnc2cc(Cl)ccc12  IC50 (Pancreatic alpha-amylase; enzyme activity; inhibitor; absorbance): 58.4 µM
Cc1ccc(-c2ccccc2C=O)c(C)c1  IC50 (ALDH1A3; enzyme activity; inhibitor): 43.5 µM
O=C(NO)c1ccc(Cn2cnc3c(Nc4cccc([N+](=O)[O-])c4)ncnc32)cc1  IC50 (HDAC9; enzyme activity; inhibitor): 0.677 µM
N=C(CCl)NCCC[C@H](NC(=O)c1ccc(O)cc1)c1nc2ccccc2[nH]1  IC50 (PADI4; enzyme activity; inhibitor; fluorescence; with preincubation): 0.718 µM
COc1cc(/C=N/NC(=S)NN=Cc2ccncc2)ccc1Oc1ccnc2cc(Cl)ccc12  IC50 (Pancreatic alpha-amylase; enzyme activity; inhibitor; absorbance): 49.7 µM
O=C(N[C@@H](CSCc1nc2cc([N+](=O)[O-])ccc2[nH]1)C(=O)NO)c1ccccc1  IC50 (GLO1; enzyme activity; inhibitor): 454 µM
NS(=O)(=O)c1ccc(Nc2nc(-c3cc4cc(Br)ccc4oc3=O)cs2)c(Br)c1  IC50 (CA9; enzyme activity; inhibitor): 0.86 µM
O=C(Nc1ccc(Cl)c(F)c1)c1ccc2c(c1)C(=O)NC2=O  IC50 (MAOB; enzyme activity; inhibitor): 0.029 µM
CN1CCC(CNc2ccc3ncc(-c4cccc(OC(F)(F)F)c4)n3n2)CC1  IC50 (Histamine H1 receptor (HRH1, Homo sapiens, UniProt P35367); calcium signal; antagonist): 8.45 µM
O=C1Nc2ccc(I)cc2/C1=C/c1cc(Br)c(O)c(Br)c1  IC50 (Dual specificity tyrosine-phosphorylation-regulated kinase 4 (DYRK4, Homo sapiens, UniProt Q9NR20); enzyme activity; inhibitor): 4.94 µM
CN1CCN(c2nc(-c3cc4cc(Br)ccc4oc3=O)cs2)CC1  IC50 (CA9; enzyme activity; inhibitor): 1.35 µM
N=C(CCl)NCCC[C@H](NC(=O)c1cccc(-c2ccc(O)cc2)c1)c1nc2ccccc2[nH]1  IC50 (PADI4; enzyme activity; inhibitor; fluorescence; with preincubation): 0.426 µM
O=C(Nc1ccc(Cl)c(Cl)c1)c1ccc2c(c1)C(=O)NC2=O  IC50 (MAOB; enzyme activity; inhibitor): 0.014 µM
COc1cc(/C=N/NC(=S)N/N=C/c2ccc(F)cc2)ccc1Oc1ccnc2cc(Cl)ccc12  IC50 (Pancreatic alpha-amylase; enzyme activity; inhibitor; absorbance): 54.3 µM
O=C(Nc1ccccc1)c1ccc2c(c1)C(=O)NC2=O  IC50 (MAOB; enzyme activity; inhibitor): 3.25 µM
COc1ccc(N(Cc2csc(-c3ccccc3)n2)C(=O)CCCCCC(=O)NO)cc1  IC50 (HDAC9; enzyme activity; inhibitor): > 10 µM
OC[C@H]1O[C@@H](Oc2ccc(O)c3cccc(O)c23)[C@H](O)[C@@H](O)[C@@H]1O  IC50 (ALDH1A3; enzyme activity; inhibitor): < 10 µM
N=C(CCl)NCCC[C@H](NC(=O)c1ccc2cc(B(O)O)ccc2c1)c1nc2ccccc2[nH]1  IC50 (PADI4; enzyme activity; inhibitor; fluorescence; with preincubation): 0.295 µM
O=C(O)CC(O)(CC(=O)O)C(=O)O  IC50 (Comt; enzyme activity; inhibitor): 947 µM
N=C(CCl)NCCC[C@H](NC(=O)c1cnc2cc(O)ccc2c1)C(=O)NCc1ccccc1  IC50 (PADI4; enzyme activity; inhibitor; fluorescence; with preincubation): 0.342 µM
COc1cc(/C=N/NC(=S)NN=Cc2cccs2)ccc1Oc1ccnc2cc(Cl)ccc12  IC50 (Pancreatic alpha-amylase; enzyme activity; inhibitor; absorbance): 60 µM
CN(C)c1ccc2cc(C(=O)N[C@@H](CCCNC(=N)CCl)c3nc4ccccc4[nH]3)ccc2c1  IC50 (PADI4; enzyme activity; inhibitor; fluorescence; with preincubation): 1.06 µM
O=C(Nc1ccc(F)c(F)c1)c1ccc2c(c1)C(=O)NC2=O  IC50 (MAOB; enzyme activity; inhibitor): 0.024 µM
O=C(N[C@@H](CSCc1ccccc1)C(=O)NO)c1ccccc1  IC50 (GLO1; enzyme activity; inhibitor): 5.27 µM
NS(=O)(=O)c1ccc(-c2ccc(Nc3ccncc3)cc2)cc1  IC50 (CA9; enzyme activity; inhibitor): 0.21 µM
